The values that follow come from ChEMBL document CHEMBL2346574, “Evaluation of (Z)-2-((1-benzyl-1H-indol-3-yl)methylene)-quinuclidin-3-one analogues as novel, high affinity ligands for CB1 and CB2 cannabinoid receptors” (Bioorg Med Chem Lett, 2013).

Assay [1] has as its target Cannabinoid receptor 1 (Mus musculus, UniProt P47746). Put plainly: Displacement of [3H]CP 55940 from CB1 receptor in mouse whole brain membrane homogenates after 90 mins by liquid scintillation counting. The class given is cell membranes. Put shortly:
(§1)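 Competition binding with 0.2 nM [3H]CP-55,940 and 5 mM MgCl2, in triplicate per concentration, using 50 mM Tris with 0.05% BSA and 0.1% ethanol/0.1% DMSO. CB1 used mouse whole-brain membranes and CB2 used CHO-hCB2 membranes. […] GF/B filtration, ice-cold washes, scintillation counting. Specific binding taken as percent of no-competitor.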

Assay [2] addresses Cannabinoid receptor 2 (Homo sapiens, UniProt P34972). Put plainly: Displacement of [3H]CP 55940 from human CB2 receptor expressed in CHO cells after 90 mins by liquid scintillation counting. The class given is cell-based. An outline of the steps: as §1
Assay [3] in a line: Selectivity ratio of Ki for CB1 receptor in mouse whole brain membrane homogenates to Ki for human CB2 receptor. It counts as cell membranes.

SMILES strings stand for the structures.

Chain of Cannabinoid receptor 1 (P47746 whole entry): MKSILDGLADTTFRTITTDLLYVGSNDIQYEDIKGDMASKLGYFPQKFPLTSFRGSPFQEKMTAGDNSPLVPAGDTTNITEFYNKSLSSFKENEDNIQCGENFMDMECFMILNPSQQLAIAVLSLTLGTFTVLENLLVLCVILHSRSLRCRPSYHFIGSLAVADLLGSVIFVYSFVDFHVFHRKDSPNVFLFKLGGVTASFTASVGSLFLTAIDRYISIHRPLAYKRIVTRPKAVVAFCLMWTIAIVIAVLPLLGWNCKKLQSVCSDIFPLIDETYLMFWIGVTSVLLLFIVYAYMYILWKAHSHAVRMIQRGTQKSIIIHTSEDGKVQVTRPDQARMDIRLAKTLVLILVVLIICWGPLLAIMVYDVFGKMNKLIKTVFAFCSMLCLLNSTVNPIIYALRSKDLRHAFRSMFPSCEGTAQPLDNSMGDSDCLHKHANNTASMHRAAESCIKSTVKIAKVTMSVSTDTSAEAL
Chain of Cannabinoid receptor 2 (P34972 whole entry): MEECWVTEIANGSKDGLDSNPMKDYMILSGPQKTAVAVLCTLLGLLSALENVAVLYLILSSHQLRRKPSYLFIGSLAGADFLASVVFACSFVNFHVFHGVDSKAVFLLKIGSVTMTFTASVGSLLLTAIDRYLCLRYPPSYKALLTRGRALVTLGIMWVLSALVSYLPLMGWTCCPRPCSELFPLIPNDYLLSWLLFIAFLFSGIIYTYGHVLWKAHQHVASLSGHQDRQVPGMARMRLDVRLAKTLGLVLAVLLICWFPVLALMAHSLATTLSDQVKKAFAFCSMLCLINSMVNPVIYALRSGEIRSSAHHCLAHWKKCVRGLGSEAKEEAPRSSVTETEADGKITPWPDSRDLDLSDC

Consider `N#Cc1ccc(Cn2cc(/C=C3/C(=O)C4CCN3CC4)c3ccccc32)cc1`, for which the Ki was found to be 55.3 nM in assay [1] and 114 nM in assay [2]. As for `O/N=C1/C(=C/c2cn(Cc3ccc(Cl)cc3)c3ccccc23)N2CCC1CC2`, the affinity in assay [1], expressed as Ki, was 95.7 nM. In the case of `O=C1/C(=C/c2cn(Cc3ccccc3)c3ccccc23)N2CCC1CC2`, the Ki in assay [1] is 135 nM; in assay [2], 11.7 nM. Turning to `COC(=O)c1ccc(Cn2cc(/C=C3/C(=O)C4CCN3CC4)c3ccccc32)cc1`, the values for the Ki in assay [1] and in assay [2] were 953 nM and 588 nM, respectively. Regarding `COC(=O)c1ccc2c(/C=C3/C(=O)C4CCN3CC4)cn(Cc3ccccc3)c2c1`, the Ratio Ki in assay [3] amounted to 34. The Ki in assay [1] worked out at 85.7 nM; in assay [2] it was 2.5 nM. Take `OC1/C(=C/c2cn(Cc3ccc(Cl)cc3)c3ccccc23)N2CCC1CC2` (racemic): the Ki in assay [1] came to 85.3 nM. For the compound `O/N=C1/C(=C/c2cn(Cc3ccccc3)c3ccccc23)N2CCC1CC2`, the Ki worked out at 357 nM in assay [1] and 68.6 nM in assay [2]. The corresponding values for `O=C1/C(=C/c2cn(Cc3ccc(F)cc3)c3ccccc23)N2CCC1CC2` are 9.23 nM and 1.33 nM. The corresponding values for `O=C1/C(=C/c2cn(Cc3ccccc3Br)c3ccccc23)N2CCC1CC2` are 629 nM and 333 nM. For the compound `O=C1/C(=C/c2cn(Cc3ccc(Cl)cc3)c3ccccc23)N2CCC1CC2`, the Ki in assay [1] came to 31.7 nM; in assay [2] it was 20.3 nM. The corresponding values for `OC1/C(=C/c2cn(Cc3ccccc3)c3ccccc23)N2CCC1CC2` (racemic) are 540 nM and 55.3 nM.
